One experiment deals with Candida albicans. Nature of the experiment: Antifungal activity against Candida albicans by two fold serial dilution method. The experiment is classed as functional. Put shortly: (§1)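 Broth microdilution MIC following CLSI M27-A2 with twofold serial dilutions; strains ATCC 18804 (C. albicans), ATCC 22019 (C. parapsilosis), ATCC 750 (C. tropicalis), ATCC 32608 (C. gattii), kept on Sabouraud dextrose agar at 4 °C. Amphotericin B and trimethoprim/sulfamethoxazole served as positive controls.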

For experiment [1], the system named is Candida tropicalis. Nature of the experiment: Antifungal activity against Candida tropicalis by two fold serial dilution method. The format is functional. In a few lines:
as §1

For another experiment, the system named is Candida parapsilosis. Put plainly: Antifungal activity against Candida parapsilosis by two fold serial dilution method. The experiment is classed as functional. The following applies: Lodderomyces parapsilosis. In a few lines:
as §1

In experiment [2] the test system is Candida tropicalis. Nature of the experiment: Antifungal activity against Candida tropicalis after 2 days by broth microdilution method in presence of 1 M osmotic stabilizer sorbitol. The format is functional. The following applies: 48 h.
The test system of experiment [3] is Paracoccidioides brasiliensis. Put plainly: Antifungal activity against Paracoccidioides brasiliensis Pb18 by serial dilution method. The format is functional.
Experiment [4] deals with Paracoccidioides brasiliensis. Nature of the experiment: Antifungal activity against Paracoccidioides brasiliensis Pb18 after 10 days by broth microdilution method in presence of 1 M osmotic stabilizer sorbitol. The experiment is classed as functional. The following applies: 240 h.
The subject of experiment [5] is Cryptococcus gattii species complex. Nature of the experiment: Antifungal activity against Cryptococcus gattii by two fold serial dilution method. The experiment is classed as functional, Cryptococcus bacillisporus. Put shortly: as §1
Experiment [6] shares this test system. Put plainly: Antifungal activity against Cryptococcus gattii by two fold serial dilution method after 3 days by broth microdilution method in presence of 1 M osmotic stabilizer sorbitol. The format is functional, Cryptococcus bacillisporus. The following applies: 72 h.
For the next experiment, the system named is MCF7. Put plainly: Anticancer activity against human MCF7 cells after 48 hrs by sulforhodamine B assay. The following applies: mcf7. The experiment is classed as functional, cell-based. In a few lines: (§2)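 Solid tumour lines from NCI (NCI colorimetric protocol), seeded and pre-incubated 24 h at 37 °C, 5% CO2, then exposed to compounds for 48 h. Proteins fixed with trichloroacetic acid, stained with sulforhodamine B, dye dissolved in 10 mM Tris, absorbance at 515 nm compared against initial-density control wells. IC50 from dose-response curves built with 1:2 serial dilutions; duplicate, repeated at least three times.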

In another experiment the test system is TK-10. Put plainly: Anticancer activity against human TK10 cells after 48 hrs by sulforhodamine B assay. The format is functional, cell-based. The following applies: tk-10. In a few lines:
as §2

The next experiment has as its system UACC-62. Put plainly: Anticancer activity against human UACC62 cells after 48 hrs by sulforhodamine B assay. The experiment is classed as functional, cell-based. The following applies: uacc-62. Put shortly: as §2
In a further experiment the test system is HL-60. Put plainly: Anticancer activity against human HL60 cells after 48 hrs by MTT assay. The experiment is classed as functional, cell-based. Put shortly: (§3)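 HL60 and Jurkat leukemia lines plated at 50,000 and 100,000 cells/well respectively and pre-incubated 24 h at 37 °C, 5% CO2. Compounds dissolved in DMSO and tested over a concentration range of […] for 48 h. Viability read by MTT reduction (4 h), formazan dissolved in acidic isopropanol, OD 590 nm. Values normalized to 0.05% DMSO control; IC50 taken graphically from dose-effect curves. Triplicate, three separate days.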

The next experiment relates to Jurkat. Put plainly: Anticancer activity against human Jurkat cells after 48 hrs by MTT assay. The experiment is classed as functional, cell-based. In a few lines: as §3
The mark [7] stands for this setting: Homo sapiens, HL-60, 48 h, read-out: IC50.
The mark [8] stands for this setting: Homo sapiens, Jurkat, 48 h, read-out: IC50.

A value given as a limit tells only on which side of the number the result lay.

For the compound `COc1ccc(C(=O)/C=C/c2ccc3c(ccc[n+]3C)c2)cc1.[I-]`, the MIC was 62.5 µg/mL in the experiment with Candida albicans; 62.5 µg/mL against Candida tropicalis [1]; 125 µg/mL in the experiment on Candida parapsilosis; > 31.2 µg/mL with Candida tropicalis [2]; 125 µg/mL in experiment [3]; > 31.2 µg/mL in experiment [4]. In addition, the MIC in [5] came to 31.2 µg/mL; in experiment [6] it was 62.5 µg/mL. The IC50 result in the experiment with MCF7 is “Not Active”; in the experiment with TK-10 it was “Not Active”; in the experiment on UACC-62 it was “Not Active”; with HL-60 (setting [7]), 25.2 µg/mL; with Jurkat (setting [8]), 11.9 µg/mL.

For `Cc1ccc(C(=O)/C=C/c2ccc3c(ccc[n+]3C)c2)cc1.[I-]`, the MIC is 125 µg/mL in the experiment on Candida albicans; 15.6 µg/mL against Candida tropicalis [1]; > 500 µg/mL in the experiment with Candida parapsilosis; 62.5 µg/mL in the experiment with Candida tropicalis [2]; 62.5 µg/mL in experiment [3]; > 31.2 µg/mL in experiment [4]. For the same compound, the MIC came to 7.8 µg/mL in [5] and 15.5 µg/mL in [6]. In addition, the IC50 result with MCF7, with TK-10, in the experiment with UACC-62, with HL-60 (hl-60) and in the experiment on Jurkat (jurkat) was “Not Active” throughout.

`C[n+]1cccc2cc(/C=C/C(=O)c3ccc([N+](=O)[O-])cc3)ccc21.[I-]`: the MIC was > 500 µg/mL with Candida albicans; 250 µg/mL against Candida tropicalis [1]; > 500 µg/mL with Candida parapsilosis; > 31.2 µg/mL in the experiment with Candida tropicalis [2]; 250 µg/mL in [3]; > 31.2 µg/mL in [4]. Moreover, the MIC in [5] worked out at 31.2 µg/mL; in experiment [6], 62.5 µg/mL. Moreover, the IC50 entry with MCF7, in the experiment on TK-10, in the experiment with UACC-62, with HL-60 (hl-60) and with Jurkat (jurkat) was “Not Active” throughout.

Take `C[n+]1cccc2cc(/C=C/C(=O)c3ccc(Br)cc3)ccc21.[I-]`: the MIC in the experiment with Candida albicans was 250 µg/mL; in the experiment with Candida tropicalis [1] it was 15.6 µg/mL; in the experiment on Candida parapsilosis it was 125 µg/mL; with Candida tropicalis [2], 15.6 µg/mL; in [3], 31.2 µg/mL; in experiment [4], 31.2 µg/mL. The MIC in experiment [5] and in experiment [6] was 7.8 µg/mL in each case. For the same compound, the IC50 result with MCF7 is “Not Active”; with TK-10, “Not Active”; with UACC-62, “Not Active”; in the experiment on HL-60 (hl-60) it was “Not Active”; in the experiment with Jurkat (setting [8]), 7.3 µg/mL.

Consider `C[n+]1cccc2cc(/C=C/C(=O)c3ccc(Cl)cc3)ccc21.[I-]`, for which the MIC with Candida albicans is 500 µg/mL; against Candida tropicalis [1], 31.2 µg/mL; against Candida parapsilosis, > 500 µg/mL; with Candida tropicalis [2], 31.2 µg/mL; in experiment [3], 125 µg/mL; in experiment [4], > 31.2 µg/mL. In addition, the MIC in experiment [5] and in [6] was 15.6 µg/mL in each case. Besides, the IC50 entry is “Not Active” with MCF7; “Not Active” in the experiment with TK-10; “Not Active” in the experiment with UACC-62; 9.9 µg/mL in the experiment with HL-60 (setting [7]); 4.9 µg/mL in the experiment on Jurkat (setting [8]).
